“And” between values parts separate entries of the source, which are not always exact repeats. Equal values may be shown once. Read-outs that look alike come from different tables or passages of the source.
Experiments:
[1] = assay type: in vivo, human (healthy men); conditions: human
[2] = Rat plasma PK and plasma metabolite profile after oral [14C]-levomilnacipran; assay type: in vivo, Sprague Dawley rats
How it was run: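 Male Sprague Dawley rats were gavaged with 50 mg/kg [14C]-test compound. Aortic blood was drawn under isoflurane into lithium heparin, three rats per time, from 0.25 to 72 h (second study: 1–10 h). Plasma radioactivity was counted by liquid scintillation. Parent and N-desethyl metabolite were measured by LC–MS/MS (1–500 ng/mL), and conjugates after β-glucuronidase/sulfatase deconjugation. Cmax and AUC came from non-compartmental analysis.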

[3] = Human mass balance and urine metabolite profile; assay type: in vivo, human (healthy men); conditions: 60 mg, urine 0–120 hours
How it was run: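 Open-label single-centre study in healthy young men. Each took one oral 5 mL solution of 60 mg [14C]-test compound (3.7 MBq), about 30 min after starting breakfast. Urine was collected in intervals to 120 h and feces in 24-h intervals to 120 h. Radioactivity was read by liquid scintillation and reported as % of dose. Urinary analytes were measured by LC–MS/MS (1–5,000 ng/mL) before and after β-glucuronidase/sulfatase deconjugation (15 h, 37°C).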

[4] = Monkey mass balance and urine metabolite profile; assay type: in vivo, Macaca fascicularis monkeys; conditions: 30 mg/kg, urine 0–24 hours
[5] = Rat mass balance and urine metabolite profile; assay type: in vivo, Sprague Dawley rats; conditions: rat (Sprague Dawley), 50 mg/kg, urine 0–24 hours
How it was run: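 Sprague Dawley rats received 50 mg/kg [14C]-test compound by gavage in ultrapure water. Urine, feces and cage wash were collected from 3 males and 3 females pre-dose and at 0–8, 8–24, 24–48 and 48–72 h. A second study collected urine from 3 males to 24 h. Radioactivity was counted by liquid scintillation as % of dose. Urinary analytes were measured by LC–MS/MS (50–24,750 ng/mL), with and without deconjugation (15 h, 37°C).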

[6] = cited from earlier work; for half-life (T1/2): humans
plasma proteins = conditions: cited from earlier work
[7] = Sprague Dawley, rat, plasma, po, 50 mg/kg

## CCN(CC)C(=O)[C@@]1(c2ccccc2)C[C@H]1CN [Levomilnacipran, levomilnacipran]
[1]; 60 mg oral
  Contribution to total radioactivity plasma exposure (area under the curve): 45.1%
[1]; from average peak plasma concentrations
  Contribution to total plasma radioactivity at peak plasma levels: 61.0%
[1]; within 12 hours of dosing
  Share of total plasma radioactivity: 52.9%
[1]; male, plasma, po, 60 mg
  AUC(0-inf): 2090 ng·h/mL
  AUC(0-t): 2060 ng·h/mL
  Cmax: 179 ng/mL
  Tmax: 2.75 h
  half-life: 10.4 h
[2]; [7]
  AUC(0-inf): 16600 ng·h/mL
  AUC(0-t): 16600 ng·h/mL
  Cmax: 8060 ng/mL
  Tmax: 0.5 h
[2]; male rats, 50 mg/kg oral
  Share of circulating total radioactivity: about 60%
[3]
  Mean urinary excretion of compound: 58.4 % of administered dose
[3]; listed as levomilnacipran
  Mean urinary excretion of compound: 58.4 % of administered dose and 58 % of administered dose
[4]
  Mean urinary excretion of compound: 35.5 % of administered dose
[5]
  Mean urinary excretion of compound: 40.2 % of administered dose

## CN(C)CC(c1ccc(O)cc1)C1(O)CCCCC1 (stereo not drawn) [desvenlafaxine]
[6]
  Urinary excretion as unchanged (parent) drug: 45%
  half-life (T1/2): 11 h
Plasma proteins
  plasma protein binding: 30%

## CNCC[C@H](Oc1cccc2ccccc12)c1cccs1 [duloxetine]
[6]
  Urinary excretion as unchanged (parent) drug: less than 1%
  half-life (T1/2): 12 h
Plasma proteins
  plasma protein binding: greater than 90%

## CCN(CC)C(=O)C1(c2ccccc2)CC1CN (stereo not drawn) [milnacipran]
[6]
  half-life (T1/2): 8 h
Plasma proteins
  plasma protein binding: 13%

## COc1ccc(C(CN(C)C)C2(O)CCCCC2)cc1 (stereo not drawn) [venlafaxine]
[6]
  half-life (T1/2): 5 h
Plasma proteins
  plasma protein binding: 27%
